T cruzi growth-1 = inhibitors of T. cruzi proliferation; T. cruzi beta-gal in NIH3T3, GalScreen luminescence, 90 h; 77,000 compounds, 5.9% hits; inhibition, % at 8.34 µM;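 active = mean inhibition above about 93%, with at least 55% of replicates each passing it, limit read from the data, passing the limit was not always enough; inconclusive = only one of those two conditions holds; inactive = neither condition holds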
Pf Dd2 inh = P. falciparum Dd2 growth inhibition. SYBR Green, 72 h; hits give low values. activity change, % at 10 µM. 94,000 compounds, 2.3% hits. AID 1159554; in the data active = activity change below about -80%; inconclusive = no clear call, values can overlap the other calls
IDH1 mut inh = inhibitors of human IDH1 R132H; O75874; IDH1 R132H reductase, diaphorase/resazurin fluorescence, 60 min; inhibition, % at 10 µM; 70,000 compounds, 0.18% hits; in the data active = inhibition above about 34%; inconclusive = no clear call, values can overlap the other calls; inactive = below about 11%;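 note: 0% = DMSO and 100% = no enzyme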
Target sequence (O75874 whole entry R132H): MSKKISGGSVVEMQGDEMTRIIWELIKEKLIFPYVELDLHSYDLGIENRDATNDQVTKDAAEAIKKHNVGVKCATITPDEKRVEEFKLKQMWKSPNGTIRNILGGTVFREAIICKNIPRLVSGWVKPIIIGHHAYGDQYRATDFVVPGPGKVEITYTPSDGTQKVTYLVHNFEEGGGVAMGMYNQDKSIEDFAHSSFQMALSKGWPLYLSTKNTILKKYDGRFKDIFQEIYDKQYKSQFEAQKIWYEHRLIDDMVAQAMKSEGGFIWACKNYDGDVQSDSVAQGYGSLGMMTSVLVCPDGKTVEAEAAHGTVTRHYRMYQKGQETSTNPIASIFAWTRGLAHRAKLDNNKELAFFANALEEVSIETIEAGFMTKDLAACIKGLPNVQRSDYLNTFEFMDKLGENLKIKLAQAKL
KDM4C inh = KDM4C (human) demethylase inhibition. GST-KDM4C 2-372, H3K9me3 peptide, LANCE TR-FRET. inhibition, % at 12.5 µM. 96,000 compounds, 0.15% hits;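 active = mean replicate inhibition above about 25%, with at least 55% of replicates also reaching it, limit read from the data, passing the limit was not always enough; inconclusive = only one of those two conditions met; inactive = neither condition met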
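System: N-terminal GST-fused human GASC-1 (KDM4C) fragment, residues 2-372; amount: enzyme final amount 10 nM; incubation: reaction 30 min RT, detection step 1 h RT; medium: HEPES buffer, pH 7.5, plus ascorbate; technique: LANCE TR-FRET, Eu antibody, ULight-streptavidin, EDTA, ex 340 nm, em 618/671 nm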
T cruzi growth-2 = inhibitors of T. cruzi proliferation. shares compounds with T cruzi growth-1. T. cruzi beta-gal in NIH3T3, GalScreen luminescence, 90 h. inhibition, % at 8.35 µM. 5,600 compounds, 72% hits. AID 651739;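 active = mean replicate inhibition above about 95% and at least 55% of replicates individually reaching it, limit read from the data; inconclusive = only one of the two criteria is met; inactive = neither criterion is met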
T cruzi growth-3 = blocks T. cruzi growth in NIH3T3 host cells | shares compounds with T cruzi growth-1 | T. cruzi beta-gal in NIH3T3, GalScreen luminescence, 90 h | inhibition, % at 2.09 µM | 5,600 compounds, 21% hits | AID 651740;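 active = mean inhibition above about 95%, with at least 55% of replicates also reaching it, limit read from the data; inconclusive = meets just one of the two conditions; inactive = meets neither condition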;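 note: plate controls were neutral control median for no effect and positive control median for full effect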
NIH3T3 tox = cytotoxicity in mouse NIH/3T3 fibroblasts; NIH/3T3 viability, CellTiter-Glo ATP luminescence, 90 h; cytotoxicity (signal decrease), % at 8.35 µM; shares compounds with T cruzi growth-1; 5,600 compounds, 14% hits; AID 651742;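 active = mean signal decrease across replicates above about 35% based on untreated-well scatter, with enough replicates individually passing, limit read from the data; inconclusive = no rule stated though some were filed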;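 note: 0% = median of neutral control wells and 100% = median of positive control wells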
3T3 cytotox 2 = cytotoxicity in mouse NIH/3T3 fibroblasts. NIH/3T3 viability, CellTiter-Glo ATP luminescence, 90 h. 5,600 compounds, 56% hits. inhibition, % at 24.9 µM. AID 651744. shares compounds with T cruzi growth-1;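 active = mean loss of cell viability signal at or above a set limit, and enough replicates individually reaching it; inconclusive = meets only the mean limit or only the replicate share; inactive = meets neither condition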;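 note: 0% = median of neutral control wells and 100% = median of positive control wells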
An asterisk follows results filed as active; u = inconclusive; x = not tested or not shown; ! = not confirmed by another sample. The list is not random: actives were taken first. Their share in the collection is about 5.9%.

SMILES	T cruzi growth-1	Pf Dd2 inh	IDH1 mut inh	KDM4C inh	T cruzi growth-2	T cruzi growth-3	NIH3T3 tox	3T3 cytotox 2
C[C@H]1CN([C@@H](C)CO)S(=O)(=O)c2ccc(-c3ccncc3)cc2O[C@@H]1CN(C)C(=O)Nc1ccc(F)cc1	104.6*	-13.4	59.3*	24.8	102.2*	88.8	15.1	u
C[C@H]1[C@H](C)CC[C@]2(C(=O)O[C@@H]3O[C@H](COC4O[C@H](CO)[C@@H](OC5O[C@@H](C)[C@H](O)[C@@H](O)[C@H]5O)[C@H](O)[C@H]4O)[C@@H](O)[C@H](O)[C@H]3O)CC[C@]3(C)C(=CC[C@@H]4[C@@]5(C)C[C@@H](O)[C@H](O)[C@@](C)(CO)C5CC[C@]43C)[C@H]12 (stereo partly drawn)	x	x	0.6	x	x	x	x	x
O=C(COc1ccc(C(=O)Nc2ccc(F)cc2)cc1)Nc1cc(Cl)cc(Cl)c1	x	x	0.1	x	x	x	x	x
C[C@@H]1CN([C@H](C)CO)C(=O)c2cc(NS(=O)(=O)c3ccc(Cl)cc3)ccc2O[C@@H](C)CCCCO[C@@H]1CN(C)C(=O)CCC(F)(F)F	99.1*	-36.3	x	-0.2	82.3	52.2	16.4	71.0*
CC(C)C#Cc1ccc([C@H]2[C@@H](CO)N3CCCCN(C(=O)Nc4ccccc4)C[C@@H]23)cc1	113.3*	6.6	x	-0.2	107.5*	67.1	40.7*	33.8*
C[C@H](CO)N1C[C@H](C)[C@H](CN(C)C(=O)Cc2ccccc2)Oc2cc(C#Cc3ccccc3F)ccc2S1(=O)=O	126.6*	-25.1	-1.2	2.1	95.2*	74.4	20.7	u
CCCC#Cc1ccc2c(c1)O[C@H](CN(C)C(=O)c1ccncc1)[C@H](C)CN([C@@H](C)CO)S2(=O)=O	84.3	-14.4	0.2	2.6	x	x	x	x
COc1cccc(NC(=O)CSc2nc3ccccc3c(=O)n2-c2cccc(C(F)(F)F)c2)c1	x	x	0.5	x	x	x	x	x
COc1ccc(S(=O)(=O)N(C)C[C@H]2Oc3c(NC(=O)Nc4cccc5ccccc45)cccc3C(=O)N([C@H](C)CO)C[C@H]2C)cc1	127.8*	-82.6*	1.8	-1.2	15.0	12.0	1.5	28.9*
Cc1noc(C)c1S(=O)(=O)Nc1ccc2c(c1)C(=O)N([C@@H](C)CO)C[C@@H](C)[C@H](CN(C)Cc1ccc(Cl)c(Cl)c1)OCCCC[C@@H](C)O2	u	-58.4	x	-2.4	87.0	104.1*	57.3*	105.3*
CSc1ccccc1NC(=O)C(C)N(c1ccccc1)S(C)(=O)=O (stereo not drawn)	x	x	0.2	x	x	x	x	x
CCc1ccc2oc(-c3ccc(C)c(NC(=O)COc4ccccc4)c3)nc2c1	x	x	0.5	x	x	x	x	x
O=C(N/N=C/c1cc(Br)cc([N+](=O)[O-])c1O)c1ccccn1	x	x	0.9	x	x	x	x	x
O=C(Nc1cccc(F)c1)N1CCCCN2[C@H](CO)[C@H](c3ccc(C#Cc4cccnc4)cc3)[C@H]2C1	95.5*	-53.6	x	-1.4	107.6*	48.2	21.8	103.4*
CC(=O)N1[C@@H]2c3ccc(C4=CCCC4)c(=O)n3C[C@H]1[C@H](CO)[C@H]2C(=O)N[C@H](C)c1ccccc1	101.0*	2.7	x	0.8	-16.2	8.3	12.1	4.2
C[C@@H]1CCCCO[C@@H](CN(C)C(=O)NC2CCCCC2)[C@H](C)CN([C@H](C)CO)C(=O)c2cc(NC(=O)Nc3ccc4c(c3)OCO4)ccc2O1	104.7*	-16.4	x	1.8	104.7*	74.3	-0.8	-33.0
C[C@H]1CCCCO[C@H](CN(C)Cc2ccc3c(c2)OCO3)[C@@H](C)CN([C@@H](C)CO)C(=O)c2cc(NC(=O)Nc3ccc4c(c3)OCO4)ccc2O1	99.7*	-64.9	-2.2	0.4	98.8*	110.4*	31.6	106.0*
COc1ccccc1C#Cc1ccc([C@@H]2[C@H](C#N)N(C(=O)C3CCC3)[C@H]2CO)cc1	u	-52.3	x	4.3	102.9*	111.2*	30.6	28.2*
COc1cc(O[C@@H]2O[C@H](CO)[C@@H](O)[C@H](O)[C@H]2O)cc2occ(-c3ccc(O)cc3)c(=O)c12	x	x	-0.4	x	x	x	x	x
CCCN(C)C[C@H]1OCCCC[C@H](C)Oc2ccc(NC(=O)Nc3ccc(C(F)(F)F)cc3)cc2C(=O)N([C@@H](C)CO)C[C@H]1C	53.9	-69.2	-0.2	-1.3	x	x	x	x
C[C@H](CO)N1C[C@H](C)[C@H](CN(C)S(=O)(=O)c2ccc(F)cc2)OCCCC[C@H](C)Oc2ccc(N(C)C)cc2C1=O	u	-39.9	x	-1.3	95.9*	24.4	-11.8	-20.6
CCOC(=O)c1c(NC(=O)c2nc3ncccn3n2)sc2c1CCCC2	x	x	0.0	x	x	x	x	x
C[C@@H]1CN([C@@H](C)CO)C(=O)c2cccc(NC(=O)Nc3ccc(F)cc3)c2O[C@H]1CN(C)Cc1ccc(Oc2ccccc2)cc1	u	-1.9	3.1	-2.6	96.1*	93.8	-4.3	54.7*
O=C(Nc1ccccc1F)N1CCCCN2[C@H](C1)[C@H](c1ccc(C3=CCCC3)cc1)[C@@H]2CO	37.2	6.6	x	-0.2	x	x	x	x
COc1ccc(NC(=O)N2CCCCN3[C@H](C2)[C@@H](c2ccc(-c4ccccc4C)cc2)[C@@H]3CO)cc1	98.4*	-25.7	x	-1.3	97.8*	86.7	24.0	104.0*
SMILES	T cruzi growth-1	Pf Dd2 inh	IDH1 mut inh	KDM4C inh	T cruzi growth-2	T cruzi growth-3	NIH3T3 tox	3T3 cytotox 2
O=C(Nc1cccc(Cl)c1)N[C@@H]1CC[C@@H](CCn2cc(Cc3ccccc3)nn2)O[C@@H]1CO	u	-19.2	0.3	1.1	97.6*	70.6	30.7	32.9*
O=C(N/N=C/c1ccccc1C(=O)O)c1ccccc1O	x	x	1.0	x	x	x	x	x
O=C(Nc1ccccc1F)N1CCCCN2[C@H](C1)[C@H](c1ccc(C#Cc3ccccc3)cc1)[C@@H]2CO	69.4	-26.0	x	0.9	x	x	x	x
O=C(CCCN1C(=O)c2ccccc2C1=O)Nc1ccc(Cl)cc1	x	x	-0.1	x	x	x	x	x
CN(C)C(=O)c1cccc(-c2ccc([C@@H]3[C@@H](CO)N4CCCCN(CCC(F)(F)F)C[C@@H]34)cc2)c1	57.9	-7.3	x	1.9	x	x	x	x
OC[C@@H]1[C@H](c2ccc(-c3cccnc3)cc2)[C@@H]2CN(CC3CC3)CCCCN12	104.3*	-71.8	x	0.0	66.6	16.6	0.5	-9.2
COc1ccc(NC(=O)Nc2ccc3c(c2)C(=O)N([C@H](C)CO)C[C@@H](C)[C@@H](CN(C)Cc2ccccc2)OCCCC[C@H](C)O3)cc1	103.0*	-62.2	0.8	2.0	107.7*	68.4	-3.3	59.5*
CN(C)c1ccc2c(c1)[C@@H]1C[C@@H](CC(=O)N3CCc4ccccc4C3)O[C@@H](CO)[C@@H]1O2	135.2*	-86.1*	-0.7	9.8	25.5	21.8	-3.4	11.1
COc1ccccc1NC(=O)c1cnc(Nc2nc3ccccc3o2)nc1C	x	x	0.3	x	x	x	x	x
CCN(CC(=O)Nc1cccc(C(C)=O)c1)S(=O)(=O)c1ccc(F)cc1	x	x	-0.3	x	x	x	x	x
